Measured values as given in ChEMBL document CHEMBL4373711, “Development of 3,5-Dinitrophenyl-Containing 1,2,4-Triazoles and Their Trifluoromethyl Analogues as Highly Efficient Antitubercular Agents Inhibiting Decaprenylphosphoryl-β-d-ribofuranose 2'-Oxidase” (J Med Chem, 2019).
Values after ≈ are worked out from the molar mass of the structure shown. Active and inactive are the calls of the source. No cut-off for these calls is given here.

Columns and labels:
A-431 = test: Cytotoxicity against human A431 cells assessed as reduction in cell viability after 48 hrs by CellTiter 96 aqueous one solution assay; assay type: cell-based; settings: A-431, 48 h
Klebsiella pneumoniae = test: Antibacterial activity against Klebsiella pneumoniae at highest concentration measured after 24 to 48 hrs by alamar blue dye based broth microdilution assay; assay type: functional, organism-based
[1] = tested on: Mycobacterium tuberculosis; test: Antimycobacterial activity against Mycobacterium tuberculosis H37Rv CNCTC My 331/88 after 14 days; assay type: functional; settings: H37Rv CNCTC My 331/88, 336 h
Summary of the method: (§1)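 M. tuberculosis strains (H37Rv and clinical MDR/XDR isolates) tested by microdilution in Šula's semisynthetic medium. Compounds were dissolved in DMSO and tested at 32 to 0.03 µM in twofold steps. Inoculum was a 1.0 McFarland suspension diluted 10-3. Plates were incubated at 37 °C and read at 14 and 21 days.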

HepG2 = test: Cytotoxicity against human HepG2 cells assessed as reduction in cell viability after 48 hrs by CellTiter 96 aqueous one solution assay; assay type: cell-based; settings: HepG2, 48 h
Mycobacterium avium [2] = test: Antimycobacterial activity against Mycobacterium avium CNCTC My 330/88 after 21 days; assay type: functional; settings: CNCTC My 330/88, 504 h
Summary of the method: (§2)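 M. avium was tested by microdilution in Šula's semisynthetic medium, with compounds dissolved in DMSO and serially diluted from 1000 down to 1. Inoculum was a 1.0 McFarland suspension diluted 10-5. Plates were incubated at 37 °C and read at 14 and 21 days. […] Isoniazid and rifampicin served as standards.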

Mycobacterium kansasii [3] = test: Antimycobacterial activity against Mycobacterium kansasii CNCTC My 235/80 after 21 days; assay type: functional; settings: CNCTC My 235/80, 504 h
Summary of the method: (§3)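 Microdilution in Šula's semisynthetic medium; compounds in DMSO at 32–0.03 µM. Inoculum from 1.0 McFarland suspension diluted 10-4. […] Isoniazid and rifampicin as reference drugs.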

Mycobacterium kansasii [4] = test: Antimycobacterial activity against Mycobacterium kansasii CNCTC My 235/80 after 14 days; assay type: functional; settings: CNCTC My 235/80, 336 h; summary of the method: as §3
Mycobacterium kansasii [5] = test: Antimycobacterial activity against Mycobacterium kansasii 6509/96 after 7 days; assay type: functional; settings: 6509/96, 168 h; summary of the method: as §3
Staphylococcus aureus [6] = test: Antibacterial activity against methicillin-resistant Staphylococcus aureus subsp. aureus ATCC 43300 CCM 4750 at highest concentration measured after 24 to 48 hrs by alamar blue dye based broth microdilution assay; assay type: functional, organism-based
Candida tropicalis = test: Antifungal activity against Candida tropicalis ATCC 750 CCM 8264 at highest concentration measured after 24 to 48 hrs by alamar blue dye based broth microdilution assay; assay type: functional, organism-based
Mycobacterium kansasii [7] = test: Antimycobacterial activity against Mycobacterium kansasii 6509/96 after 14 days; assay type: functional; settings: 6509/96, 336 h; summary of the method: as §3
Lichtheimia corymbifera = test: Antifungal activity against Lichtheimia corymbifera CCM 8077 at highest concentration measured after 24 to 48 hrs by alamar blue dye based broth microdilution assay; assay type: functional, organism-based
Aspergillus fumigatus = test: Antifungal activity against Aspergillus fumigatus ATCC 204305 at highest concentration measured after 24 to 48 hrs by alamar blue dye based broth microdilution assay; assay type: functional, organism-based
[8] = tested on: Trichophyton interdigitale; test: Antifungal activity against Trichophyton interdigitale ATCC 9533 CCM 8377 at highest concentration measured after 72 to 120 hrs by alamar blue dye based broth microdilution assay; assay type: functional
Candida albicans = test: Antifungal activity against Candida albicans ATCC 24433 CCM 8320 at highest concentration measured after 24 to 48 hrs by alamar blue dye based broth microdilution assay; assay type: functional, organism-based
Escherichia coli = test: Antibacterial activity against Escherichia coli ATCC 25922 CCM 3954 at highest concentration measured after 24 to 48 hrs by alamar blue dye based broth microdilution assay; assay type: functional, organism-based
[9] = tested on: Staphylococcus epidermidis; test: Antibacterial activity against Staphylococcus epidermidis at highest concentration measured after 24 to 48 hrs by alamar blue dye based broth microdilution assay; assay type: functional, organism-based
[10] = Cytotoxicity against human A431 cells assessed as cell viability at 30 uM after 48 hrs by CellTiter 96 aqueous one solution assay relative to control; assay type: cell-based, A-431; settings: read-out: Activity
Summary of the method: (§4)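 HepG2 (DMEM, 10% FBS, 1 mM pyruvate) or A431 (DMEM, 10% FBS) seeded 10,000 cells/well, 24 h at 37 °C, 5% CO2, then 30 µM compound for 48 h. MTS reagent 60 min, absorbance 490 nm, background subtracted; 0.1% DMSO vehicle = 100%, 10% SDS = 0% viability.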

Staphylococcus aureus [11] = test: Antibacterial activity against Staphylococcus aureus subsp. aureus ATCC 29213 CCM 4223 at highest concentration measured after 24 to 48 hrs by alamar blue dye based broth microdilution assay; assay type: functional, organism-based
Aspergillus flavus = test: Antifungal activity against Aspergillus flavus CCM 8363 at highest concentration measured after 24 to 48 hrs by alamar blue dye based broth microdilution assay; assay type: functional, organism-based
Pseudomonas aeruginosa = test: Antibacterial activity against Pseudomonas aeruginosa ATCC 27853 CCM 3955 at highest concentration measured after 24 to 48 hrs by alamar blue dye based broth microdilution assay; assay type: functional, organism-based
Serratia marcescens = test: Antibacterial activity against Serratia marcescens at highest concentration measured after 24 to 48 hrs by alamar blue dye based broth microdilution assay; assay type: functional, organism-based
Mycobacterium avium [12] = test: Antimycobacterial activity against Mycobacterium avium CNCTC My 330/88 after 14 days; assay type: functional; settings: CNCTC My 330/88, 336 h; summary of the method: as §2
Candida parapsilosis = test: Antifungal activity against Candida parapsilosis ATCC 22019 CCM 8260 at highest concentration measured after 24 to 48 hrs by alamar blue dye based broth microdilution assay; assay type: functional, organism-based
[13] = tested on: Mycobacterium tuberculosis; test: Antimycobacterial activity against XDR Mycobacterium tuberculosis Praha 131 after 21 days; assay type: functional; settings: Praha 131, 504 h; summary of the method: as §1
[14] = tested on: Mycobacterium tuberculosis; test: Antimycobacterial activity against Mycobacterium tuberculosis H37Rv CNCTC My 331/88 after 21 days; assay type: functional; settings: H37Rv CNCTC My 331/88, 504 h; summary of the method: as §1
Mycobacterium kansasii [15] = test: Antimycobacterial activity against Mycobacterium kansasii CNCTC My 235/80 after 7 days; assay type: functional; settings: CNCTC My 235/80, 168 h; summary of the method: as §3
Pichia kudriavzevii = test: Antifungal activity against Candida krusei ATCC 6258 CCM8271 at highest concentration measured after 24 to 48 hrs by alamar blue dye based broth microdilution assay; assay type: functional, organism-based
Mycobacterium kansasii [16] = test: Antimycobacterial activity against Mycobacterium kansasii 6509/96 after 21 days; assay type: functional; settings: 6509/96, 504 h; summary of the method: as §3
[17] = Cytotoxicity against human HepG2 cells assessed as cell viability at 30 uM after 48 hrs by CellTiter 96 aqueous one solution assay relative to control; assay type: cell-based; settings: read-out: Activity; summary of the method: as §4
Enterococcus faecalis = test: Antibacterial activity against Enterococcus faecalis ATCC 29212 CCM 4224 at highest concentration measured after 24 to 48 hrs by alamar blue dye based broth microdilution assay; assay type: functional, organism-based
[18] = tested on: Mycobacterium tuberculosis; test: Antimycobacterial activity against XDR Mycobacterium tuberculosis Praha 131 after 14 days; assay type: functional; settings: Praha 131, 336 h; summary of the method: as §1

| SMILES | IC50 (A-431) | Activity (Klebsiella pneumoniae) | MIC99 [1] | IC50 (HepG2) | MIC99 (Mycobacterium avium [2]) | MIC99 (Mycobacterium kansasii [3]) | MIC99 (Mycobacterium kansasii [4]) | MIC99 (Mycobacterium kansasii [5]) | Activity (Staphylococcus aureus [6]) | Activity (Candida tropicalis) | MIC99 (Mycobacterium kansasii [7]) | Activity (Lichtheimia corymbifera) | viability at 48 h, 30 µM [10] | MIC99 (Mycobacterium avium [12]) | MIC99 [13] | MIC99 [14] | MIC99 (Mycobacterium kansasii [15]) | MIC99 (Mycobacterium kansasii [16]) | viability at 48 h, 30 µM [17] | MIC99 [18] | further results |
| --- | --- | --- | --- | --- | --- | --- | --- | --- | --- | --- | --- | --- | --- | --- | --- | --- | --- | --- | --- | --- | --- |
| O=[N+]([O-])c1cc(CSc2nnc(-c3ccccc3)n2Cc2ccccc2)cc([N+](=O)[O-])c1 | > 30 µM | inactive | 4 µM (≈ 1.79 µg/mL) | > 30 µM | > 1000 µM | 8 µM (≈ 3.58 µg/mL) | 4 µM (≈ 1.79 µg/mL) | 2 µM (≈ 0.895 µg/mL) | inactive | inactive | 8 µM (≈ 3.58 µg/mL) | inactive | 69% | > 1000 µM | 4 µM (≈ 1.79 µg/mL) | 4 µM (≈ 1.79 µg/mL) | 2 µM (≈ 0.895 µg/mL) | 8 µM (≈ 3.58 µg/mL) | 107% | 2 µM (≈ 0.895 µg/mL) | Activity (Aspergillus fumigatus): inactive; Activity [8]: inactive; Activity (Candida albicans): inactive; Activity (Escherichia coli): inactive; Activity [9]: inactive; Activity (Staphylococcus aureus [11]): inactive; Activity (Aspergillus flavus): inactive; Activity (Pseudomonas aeruginosa): inactive; Activity (Serratia marcescens): inactive; Activity (Candida parapsilosis): inactive; Activity (Pichia kudriavzevii): inactive; Activity (Enterococcus faecalis): inactive |
| Cn1c(SCc2ccc(Cl)c(Cl)c2)nnc1-c1cc([N+](=O)[O-])cc([N+](=O)[O-])c1 | > 30 µM | inactive | 0.06 µM (≈ 0.0264 µg/mL) | > 30 µM | > 500 µM | 0.5 µM (≈ 0.22 µg/mL) | 0.25 µM (≈ 0.11 µg/mL) | 0.06 µM (≈ 0.0264 µg/mL) | inactive | inactive | 0.125 µM (≈ 0.055 µg/mL) | inactive | 92% | > 500 µM | 0.06 µM (≈ 0.0264 µg/mL) | 0.06 µM (≈ 0.0264 µg/mL) | 0.125 µM (≈ 0.055 µg/mL) | 0.125 µM (≈ 0.055 µg/mL) | 110% | 0.06 µM (≈ 0.0264 µg/mL) | Activity (Aspergillus fumigatus): inactive; Activity [8]: inactive; Activity (Candida albicans): inactive; Activity (Escherichia coli): inactive; Activity [9]: inactive; Activity (Staphylococcus aureus [11]): inactive; Activity (Aspergillus flavus): inactive; Activity (Pseudomonas aeruginosa): inactive; Activity (Serratia marcescens): inactive; Activity (Candida parapsilosis): inactive; Activity (Pichia kudriavzevii): inactive; Activity (Enterococcus faecalis): inactive |
| O=[N+]([O-])c1cc(CSc2nnc(C3CCCCC3)n2Cc2ccccc2)cc(C(F)(F)F)c1 | > 30 µM |  | 16 µM (≈ 7.62 µg/mL) | > 30 µM | 250 µM (≈ 119 µg/mL) | 16 µM (≈ 7.62 µg/mL) | 16 µM (≈ 7.62 µg/mL) | 16 µM (≈ 7.62 µg/mL) |  |  | 16 µM (≈ 7.62 µg/mL) |  | 67% | 250 µM (≈ 119 µg/mL) | 16 µM (≈ 7.62 µg/mL) | 16 µM (≈ 7.62 µg/mL) | 16 µM (≈ 7.62 µg/mL) | 32 µM (≈ 15.2 µg/mL) | 79% | 16 µM (≈ 7.62 µg/mL) |  |
